According to ChEMBL document CHEMBL1149101, “New antibacterial agents derived from the DNA gyrase inhibitor cyclothialidine” (J Med Chem, 2004):
Values after ≈ are worked out from the molar mass of the structure shown.

What was measured:
[1] = Range for minimum inhibitory concentration against Enterococcus faecalis; 1-4; type: functional
[2] = tested on: Enterococcus faecalis; test: Minimum inhibitory concentration against Enterococcus faecalis; type: functional
Procedure, shortened: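 Agar dilution per NCCLS on Mueller–Hinton agar, strain E. faecalis 6 (listed as S. faecalis 6). Compound incorporated into melted medium at 50 °C just before pouring plates. Inoculum about 10⁴ CFU/spot from diluted overnight culture, applied with multipoint inoculator.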

[3] = species: Mus musculus; test: Percentage of binding to the mice plasma protein was determined; type: functional
[4] = tested on: Stenotrophomonas maltophilia; test: Minimum inhibitory concentration against Xanthomonas maltophilia AC739; type: functional
Procedure, shortened: (§1)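 NCCLS agar dilution on Mueller–Hinton agar, compound incorporated into melted medium at 50 °C. Inoculum about 10⁴ CFU/spot from diluted overnight cultures, multipoint-applied.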

[5] = tested on: Escherichia coli; test: Minimum inhibitory concentration against Escherichia coli 25922; type: functional; procedure, shortened: as §1
[6] = Minimum inhibitory concentration against Enterococcus faecalis
[7] = tested on: Staphylococcus aureus; test: In vivo effective dose was determined in septicaemic mice (Staphylococcus aureus Smith) when administration iv; type: functional
Procedure, shortened: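 Compound given iv as a gelatine microsuspension at 1 and 3 h post-challenge, 5 mice per group. ED50 (mg/kg) from day-4 survival by probit analysis.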

[8] = Range for minimum inhibitory concentration against Staphylococcus aureus; 0.5-2; type: functional
[9] = tested on: Staphylococcus aureus; test: Minimum inhibitory concentration against Staphylococcus aureus; type: functional
[10] = tested on: Staphylococcus aureus; test: Minimum inhibitory concentration against Staphylococcus aureus Smith; type: functional; procedure, shortened: as §1
[11] = biological target: T1, DNA gyrase (Escherichia coli) (UniProt P0AES6+P0AES4)
[12] = tested on: Staphylococcus aureus; test: Minimum inhibitory concentration against Staphylococcus aureus ATCC 25923; type: functional; procedure, shortened: as §1
[13] = tested on: Staphylococcus epidermidis; test: Minimum inhibitory concentration against Staphylococcus epidermidis 16/2; type: functional; procedure, shortened: as §1
[14] = biological target: T1, DNA gyrase (Escherichia coli); test: Maximum noneffective concentration against Escherichia coli DNA gyrase; type: protein-complex assay
Procedure, shortened: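 Gyrase A2B2 complex reconstituted from equimolar subunits (25 °C, 0.5 h). Relaxed pUC18 DNA incubated with enzyme at 37 °C for 0.5 h, compound 0.001–100 μg/mL. Products resolved on 0.8% agarose gel. MNEC, read visually, is the highest concentration still allowing complete plasmid supercoiling.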

[15] = tested on: Micrococcus luteus; test: Minimum inhibitory concentration against Micrococcus luteus ATCC 8340; type: functional
Procedure, shortened: (§2)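 Agar dilution per NCCLS in BB2 agar + 1% Isovitalex + 7.5% sheep blood + menadione, compound added to melted medium at 50 °C. About 10⁴ CFU/spot from diluted overnight cultures, multipoint-inoculated.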

[16] = tested on: Enterococcus faecalis; test: Minimum inhibitory concentration against Enterococcus faecalis 6; type: functional; procedure, shortened: as §1
[17] = tested on: Staphylococcus aureus; test: Minimum inhibitory concentration against Staphylococcus aureus 887; type: functional; procedure, shortened: as §2
[18] = tested on: Neisseria meningitidis; test: Minimum inhibitory concentration against Neisseria meningitides 69480; type: functional; procedure, shortened: as §2
[19] = Range for minimum inhibitory concentration against Staphylococcus aureus 0.5->[…]; type: functional
[20] = Range for minimum inhibitory concentration against Staphylococcus aureus; 0.06->64; type: functional
[21] = tested on: Streptococcus pyogenes; test: Minimum inhibitory concentration against Streptococcus pyogenes b15; settings: Streptococcus pyogenes; read-out: MIC
[22] = tested on: HeLa; test: Cytotoxicity in HeLa cells; type: cell-based
[23] = Range for minimum inhibitory concentration against Enterococcus faecalis;4-8; type: functional
[24] = Range for minimum inhibitory concentration against Enterococcus faecium; 2-8; type: functional
[25] = Range for minimum inhibitory concentration against Staphylococcus aureus; 0.5->[…]; type: functional
[26] = Range for minimum inhibitory concentration against Staphylococcus aureus; 4->64; type: functional
[27] = Staphylococcus aureus, read-out: MIC
[28] = Staphylococcus aureus, ATCC 25923, read-out: MIC

Row | Structure (SMILES) | MIC [4] | MIC [5] | MIC50 [9] | MIC90 [9] | MIC [10, 27] | MIC [12, 28] | MIC [13] | MIC [16] | further results
1 | CN[C@H](CC(C)C)C(=O)N[C@H]1C(=O)N[C@@H](CC(N)=O)C(=O)N[C@H]2C(=O)N[C@H]3C(=O)N[C@H](C(=O)N[C@H](C(=O)O)c4cc(O)cc(O)c4-c4cc3ccc4O)[C@H](O)c3ccc(c(Cl)c3)Oc3cc2cc(c3O[C@@H]2O[C@H](CO)[C@@H](O)[C@H](O)[C@H]2O[C@H]2C[C@](C)(N)[C@H](O)[C@H](C)O2)Oc2ccc(cc2Cl)[C@H]1O [VANCOMYCIN] | > 64 µg/mL | > 64 µg/mL | 1 µg/mL (≈ 0.69 µM) | 2 µg/mL (≈ 1.38 µM) |  |  |  |  | Range [1]: 4 µg/mL; MIC50 [2]: 2 µg/mL (≈ 1.38 µM); Activity [3]: 25%; MIC90 [6]: 4 µg/mL (≈ 2.76 µM); ED50 [7]: 1.5 mg/kg; Range [8]: 2 µg/mL
2 | COC(=O)[C@@H]1CSCc2c(O)cc(OC)c(C)c2C(=O)OCCC(=O)N1 | > 64 µg/mL | > 64 µg/mL |  |  | 64 µg/mL (≈ 167 µM) | > 64 µg/mL | 8 µg/mL (≈ 20.9 µM) | > 64 µg/mL | MNEC [11]: 0.25 µg/mL; MIC [12]: 64 µg/mL (≈ 167 µM); MNEC [14]: 0.5 µg/mL; MIC [15]: 16 µg/mL (≈ 41.7 µM); MIC [17]: > 64 µg/mL; MIC [18]: 32 µg/mL (≈ 83.5 µM)
3 | CN(C)[C@@H]1C(O)=C(C(N)=O)C(=O)[C@@]2(O)C(O)=C3C(=O)c4c(O)cccc4[C@@](C)(O)[C@H]3C[C@@H]12 [TETRACYCLINE] |  |  | > 16 µg/mL | > 16 µg/mL |  |  |  |  | Range [19]: 16 µg/mL
4 | C[C@@H](O)[C@H]1C(=O)N2C(C(=O)O)=C(SCCNC=N)C[C@H]12 [IMIPENEM ANHYDROUS] |  |  | 4 µg/mL (≈ 13.4 µM) | 16 µg/mL (≈ 53.4 µM) |  |  |  |  | Range [20]: 64 µg/mL
5 | COC(=O)[C@@H]1CSCc2c(O)cc(OC)c(C)c2C(=O)OCCCCC(=O)N1 | 16 µg/mL (≈ 38.9 µM) | > 64 µg/mL |  |  | 2 µg/mL (≈ 4.86 µM) | 4 µg/mL (≈ 9.72 µM) | 1 µg/mL (≈ 2.43 µM) | 4 µg/mL (≈ 9.72 µM) | MIC [10]: 2 µg/mL (≈ 4.86 µM); MIC [21]: 4 µg/mL (≈ 9.72 µM); MNEC [11]: 0.05 µg/mL; MIC [12]: 4 µg/mL (≈ 9.72 µM); IC50 [22]: > 50 µg/mL
6 | CO[C@@H]1[C@@H](OC(N)=O)[C@@H](O)[C@H](Oc2ccc3c(O)c(NC(=O)c4ccc(O)c(CC=C(C)C)c4)c(=O)oc3c2C)OC1(C)C [NOVOBIOCIN] | > 64 µg/mL | > 64 µg/mL |  |  | 0.12 µg/mL (≈ 0.196 µM) | 0.25 µg/mL (≈ 0.408 µM) | 0.25 µg/mL (≈ 0.408 µM) | 4 µg/mL (≈ 6.53 µM) | Range [23]: 8 µg/mL; MIC50 [2]: 4 µg/mL (≈ 6.53 µM); MIC90 [2]: 8 µg/mL (≈ 13.1 µM); Range [24]: 8 µg/mL; MIC [21]: 1 µg/mL (≈ 1.63 µM); ED50 [7]: 3 mg/kg
7 | O=C(O)c1cn(C2CC2)c2cc(N3CCNCC3)c(F)cc2c1=O [CIPROFLOXACIN] |  |  | 0.5 µg/mL (≈ 1.51 µM) | > 16 µg/mL |  |  |  |  | Range [25]: 16 µg/mL
8 | COc1cccc(OC)c1C(=O)N[C@@H]1C(=O)N2[C@@H]1SC(C)(C)[C@@H]2C(=O)O [METHICILLIN] |  |  | 32 µg/mL (≈ 84.1 µM) | > 64 µg/mL |  |  |  |  | Range [26]: 64 µg/mL
